Published values of several laboratories.
Cell line: LNCaP
Read-out: cell growth or viability

CNC(=O)c1ccc(N2C(=S)N(c3ccc(C#N)c(C(F)(F)F)c3)C(=O)C2(C)C)cc1F
GI50 (MTT): 13.7 µM

FC(F)(F)c1ccc(C(c2c[nH]c3ccccc23)c2c[nH]c3ccccc23)cc1
inhibition (MTT; 20 µM, 48 h): 97%

C[C@]12CC[C@H](O)CC1=CC[C@@H]1[C@@H]2CC[C@]2(C)C(c3cccnc3)=CC[C@@H]12
GI50 (MTT): 11.2 µM

CC(C)C[C@H](NC(=O)[C@H](Cc1ccccc1)NC(=O)c1cnccn1)B(O)O
IC50 (ATP luminescence): 0.019 µM

O=C(CCCCCCC(=O)Nc1ccccc1)NO
GI50 (MTT; 72 h): 5.2 µM

O=C(O)C(c1c[nH]c2ccccc12)c1c[nH]c2ccccc12
inhibition (MTT; 100 µM, 48 h): 34%

COc1ccc2c(N(C)c3ccc(/C(C)=N/OCCN)cc3)c3c(Cl)coc3nc2c1
IC50 (trypan blue; 72 h): 0.235 µM

CC(O)(CS(=O)(=O)c1ccc(F)cc1)C(=O)Nc1ccc(C#N)c(C(F)(F)F)c1 (stereo not shown)
IC50 (XTT; 7 days): 4.6 µM

CC(=O)O[C@@]12CO[C@@H]1C[C@H](O)[C@@]1(C)C(=O)[C@H](O)C3=C(C)[C@@H](OC(=O)[C@H](O)[C@@H](NC(=O)OC(C)(C)C)c4ccccc4)C[C@@](O)([C@@H](OC(=O)c4ccccc4)[C@H]21)C3(C)C
IC50 (trypan blue): 0.001 µM

O=C(CCCCCCC(=O)Nc1ccc(CCF)cc1)NO
GI50 (MTT; 72 h): 4.8 µM

Cn1cc(C(c2ccc(C(=O)O)cc2)c2cn(C)c3ccccc23)c2ccccc21
IC50 (MTT; 48 h): 36 µM

C[C@]12CC[C@H](O)CC1=CC[C@@H]1[C@@H]2CC[C@]2(C)C(n3cnc4ccccc43)=CC[C@@H]12
IC50 (XTT; 7 days): 2.6 µM

O=C(O)/C=C/c1cccc(C(c2c[nH]c3ccccc23)c2c[nH]c3ccccc23)c1
IC50 (MTT; 48 h): 43 µM

COc1cc(Nc2nccc(-c3cnn4nc(OC)ccc34)n2)cc(C(F)(F)F)c1
IC50 (ATP luminescence): 0.47 µM

COc1cc(C(=O)c2csc(-c3ccccc3)n2)cc(OC)c1OC
IC50 (SRB; 96 h): 0.028 µM

COC1=CC(=O)N(C(=O)[C@@H](CCC(Cl)(Cl)Cl)NC(=O)C(C)(C)C)[C@@H]1CCC(Cl)Cl
IC50 (resazurin; 96 h): 6.9 µM
